Laboratory results taken from ChEMBL document CHEMBL1121603, “Structure-activity relationships of antibacterial 6,7- and 7,8-disubstituted 1-alkyl-1,4-dihydro-4-oxoquinoline-3-carboxylic acids” (1980).
Values after ≈ are worked out from the molar mass of the structure shown.

What was measured:
Type in all cases: functional
Escherichia coli = experiment: In vitro for antibacterial activity against Gram-negative Escherichia coli […] JC-2.
In short: (§1)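 MIC in µg/mL, determined by a standard twofold serial dilution method on agar media.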

Pseudomonas aeruginosa = experiment: In vitro antibacterial activity against Gram-negative Pseudomonas aeruginosa V-1.; in short: as §1
Staphylococcus aureus = experiment: In vitro antibacterial activity against Gram-positive, Staphylococcus aureus 209 P; in short: as §1

Row | Structure (SMILES) | MIC (Escherichia coli) | MIC (Pseudomonas aeruginosa) | MIC (Staphylococcus aureus)
1 | CCn1cc(C(=O)O)c(=O)c2cc(F)c(N3CCCC3)cc21 | 0.39 µg/mL (≈ 1.28 µM) | 12.5 µg/mL (≈ 41.1 µM) | 0.2 µg/mL (≈ 0.657 µM)
2 | CCn1ccc(=O)c2cc(F)c(N3CCNCC3)cc21 | > 100 µg/mL | > 100 µg/mL | > 100 µg/mL
3 | CCn1cc(C(=O)O)c(=O)c2cc(F)c(N3CCC(N(C)C)CC3)cc21 | 0.1 µg/mL (≈ 0.277 µM) | 3.13 µg/mL (≈ 8.66 µM) | 0.39 µg/mL (≈ 1.08 µM)
4 | CCn1cc(C(=O)O)c(=O)c2cc([N+](=O)[O-])c(N3CCNCC3)cc21 | 0.78 µg/mL (≈ 2.25 µM) | 12.5 µg/mL (≈ 36.1 µM) | 25 µg/mL (≈ 72.2 µM)
5 | CCn1cc(C(=O)O)c(=O)c2cc(F)c(N3CCN(C)CC3)cc21 [PEFLOXACIN] | 0.1 µg/mL (≈ 0.3 µM) | – | 0.39 µg/mL (≈ 1.17 µM)
6 | CCn1cc(C(=O)O)c(=O)c2cc(F)c(C)cc21 [NALDIXIC ACID] | 0.39 µg/mL (≈ 1.56 µM) | 50 µg/mL (≈ 201 µM) | 6.25 µg/mL (≈ 25.1 µM)
7 | CCn1cc(C(=O)O)c(=O)c2cc(F)c(N(C)C)cc21 | 0.39 µg/mL (≈ 1.4 µM) | 50 µg/mL (≈ 180 µM) | 0.78 µg/mL (≈ 2.8 µM)
8 | CCn1cc(C(=O)O)c(=O)c2cc(Cl)c(N3CCN(C)CC3)cc21 | 0.78 µg/mL (≈ 2.23 µM) | 25 µg/mL (≈ 71.5 µM) | 1.56 µg/mL (≈ 4.46 µM)
9 | CCn1cc(C(=O)OC)c(=O)c2cc(F)c(N3CCNCC3)cc21 | 12.5 µg/mL (≈ 37.5 µM) | 50 µg/mL (≈ 150 µM) | 100 µg/mL (≈ 300 µM)
10 | CCn1cc(C(=O)O)c(=O)c2cc(Br)c(N3CCNCC3)cc21.Cl | 0.39 µg/mL | 12.5 µg/mL | 3.13 µg/mL
11 | CCn1cc(C(=O)O)c(=O)c2cc(F)c(N3CCOCC3)cc21 | 0.2 µg/mL (≈ 0.624 µM) | 12.5 µg/mL (≈ 39 µM) | 0.78 µg/mL (≈ 2.44 µM)
12 | CN1CCN(c2cc3c(cc2F)c(=O)c(C(=O)O)cn3CCF)CC1 | 0.1 µg/mL (≈ 0.285 µM) | 3.13 µg/mL (≈ 8.91 µM) | 0.39 µg/mL (≈ 1.11 µM)
13 | C=CCN1CCN(c2cc3c(cc2F)c(=O)c(C(=O)O)cn3CC)CC1 | 0.39 µg/mL (≈ 1.09 µM) | 6.25 µg/mL (≈ 17.4 µM) | 0.39 µg/mL (≈ 1.09 µM)
14 | CCn1cc(C(=O)O)c(=O)c2cc(F)c(N3CCNCC3)cc21 [NORFLOXACIN] | 0.05 µg/mL (≈ 0.157 µM) | 0.39 µg/mL (≈ 1.22 µM) | 0.39 µg/mL (≈ 1.22 µM)
15 | CCn1cc(C(=O)O)c(=O)c2ccc(N3CCNCC3)c(Cl)c21.Cl | 0.39 µg/mL | 6.25 µg/mL | 3.13 µg/mL
16 | CCn1cc(C(=O)O)c(=O)c2cc(Cl)c(N3CCNCC3)cc21.Cl | 0.2 µg/mL | 3.13 µg/mL | 1.56 µg/mL
17 | Cl.O=C(O)c1cn(CCF)c2cc(N3CCNCC3)c(F)cc2c1=O | 0.1 µg/mL | 0.78 µg/mL | 1.56 µg/mL
18 | CCn1cc(C(=O)O)c(=O)c2cc(F)c(NCCNC(C)=O)cc21 [7-ACETYLAMINOETHYL-AMINO-FLUOROQUINONE] | 25 µg/mL (≈ 74.6 µM) | > 100 µg/mL | > 100 µg/mL
19 | C=Cn1cc(C(=O)O)c(=O)c2cc(F)c(N3CCN(C)CC3)cc21 | 0.1 µg/mL (≈ 0.302 µM) | 3.13 µg/mL (≈ 9.45 µM) | 1.56 µg/mL (≈ 4.71 µM)
20 | CCn1cc(C(=O)O)c(=O)c2cc(F)c(N3CCN(C(C)=O)CC3)cc21 [4-N-ACETYL-1-PIPERAZINYL-NORFLOXACIN] | 1.56 µg/mL (≈ 4.32 µM) | 25 µg/mL (≈ 69.2 µM) | 0.78 µg/mL (≈ 2.16 µM)
21 | CCn1cc(C(=O)O)c(=O)c2cc(F)c(N3CCN(Cc4ccc(N)cc4)CC3)cc21 | – | 12.5 µg/mL (≈ 29.4 µM) | –
22 | CCn1cc(C(=O)O)c(=O)c2ccc(N3CCNCC3)cc21 | 0.78 µg/mL (≈ 2.59 µM) | 3.13 µg/mL (≈ 10.4 µM) | 12.5 µg/mL (≈ 41.5 µM)
23 | CCN1CCN(c2cc3c(cc2F)c(=O)c(C(=O)O)cn3CC)CC1 | 0.1 µg/mL (≈ 0.288 µM) | 3.13 µg/mL (≈ 9.01 µM) | –
24 | CCn1cc(C(=O)O)c(=O)c2cc(C(C)=O)c(N3CCNCC3)cc21 | 100 µg/mL (≈ 291 µM) | > 100 µg/mL | 100 µg/mL (≈ 291 µM)
25 | CCn1cc(C(=O)O)c(=O)c2ccc(C)nc21 [NALIDIXIC ACID] | 3.13 µg/mL (≈ 13.5 µM) | 100 µg/mL (≈ 431 µM) | > 100 µg/mL
26 | CCn1cc(C(=O)O)c(=O)c2cnc(N3CCNCC3)nc21 [PIPEMIDIC ACID] | 1.56 µg/mL (≈ 5.14 µM) | 12.5 µg/mL (≈ 41.2 µM) | 25 µg/mL (≈ 82.4 µM)

Row | Structure (SMILES) | MIC (Escherichia coli) | MIC (Pseudomonas aeruginosa) | MIC (Staphylococcus aureus)
27 | CCn1cc(C(=O)O)c(=O)c2cc(F)c(N3CCC(O)CC3)cc21 | 0.2 µg/mL (≈ 0.598 µM) | 12.5 µg/mL (≈ 37.4 µM) | 0.39 µg/mL (≈ 1.17 µM)
28 | CCn1cc(C(=O)O)c(=O)c2cc(C#N)c(N3CCNCC3)cc21 | 0.39 µg/mL (≈ 1.2 µM) | 6.25 µg/mL (≈ 19.2 µM) | 12.5 µg/mL (≈ 38.3 µM)
29 | CCn1cc(C(=O)O)c(=O)c2cc(F)c(N3CCN(C(=O)c4ccccc4)CC3)cc21 | 3.13 µg/mL (≈ 7.39 µM) | 25 µg/mL (≈ 59 µM) | 1.56 µg/mL (≈ 3.68 µM)
30 | CCn1cc(C(=O)O)c(=O)c2cc(F)c(NCCN)cc21 | 6.25 µg/mL (≈ 21.3 µM) | 50 µg/mL (≈ 170 µM) | > 100 µg/mL
31 | Cl.Cn1cc(C(=O)O)c(=O)c2cc(F)c(N3CCNCC3)cc21 | 0.39 µg/mL | 1.56 µg/mL | 6.25 µg/mL
32 | C=Cn1cc(C(=O)O)c(=O)c2cc(F)c(N3CCNCC3)cc21 | 0.1 µg/mL (≈ 0.315 µM) | 0.39 µg/mL (≈ 1.23 µM) | 3.13 µg/mL (≈ 9.86 µM)
33 | CCn1cc(C(=O)O)c(=O)c2ccc(N3CCNCC3)c(F)c21.Cl | 0.78 µg/mL | 1.56 µg/mL | 12.5 µg/mL
34 | CCn1cc(C(=O)O)c(=O)c2cc3c(cc21)OCO3 [OXOLINIC ACID] | 0.1 µg/mL (≈ 0.383 µM) | 25 µg/mL (≈ 95.7 µM) | 3.13 µg/mL (≈ 12 µM)
35 | CCn1cc(C(=O)O)c(=O)c2cc(F)c(N3CCCCC3)cc21 | 1.56 µg/mL (≈ 4.9 µM) | 50 µg/mL (≈ 157 µM) | 0.78 µg/mL (≈ 2.45 µM)
36 | CCn1cc(C(=O)O)c(=O)c2cc(F)c(N3CCN(CCO)CC3)cc21 | 0.1 µg/mL (≈ 0.275 µM) | 6.25 µg/mL (≈ 17.2 µM) | 0.78 µg/mL (≈ 2.15 µM)
37 | CCn1cc(C(=O)O)c(=O)c2cc(F)c(N3CCN(Cc4ccc([N+](=O)[O-])cc4)CC3)cc21 | 6.25 µg/mL (≈ 13.8 µM) | > 100 µg/mL | 1.56 µg/mL (≈ 3.43 µM)
38 | CCn1cc(C(=O)O)c(=O)c2cc(F)c(N3CCN(Cc4ccccc4)CC3)cc21 | 0.78 µg/mL (≈ 1.9 µM) | 50 µg/mL (≈ 122 µM) | 0.39 µg/mL (≈ 0.952 µM)
39 | CCCn1cc(C(=O)O)c(=O)c2cc(F)c(N3CCNCC3)cc21.Cl | 0.2 µg/mL | 3.13 µg/mL | 1.56 µg/mL
40 | CCn1cc(C(=O)O)c(=O)c2cc(C)c(N3CCNCC3)cc21.Cl | 0.39 µg/mL | 6.25 µg/mL | 3.13 µg/mL
41 | C=CCn1cc(C(=O)O)c(=O)c2cc(F)c(N3CCNCC3)cc21.Cl | 0.2 µg/mL | 1.56 µg/mL | 3.13 µg/mL
42 | CCn1cc(C(=O)O)c(=O)c2cc(F)c(N3CCC(C(N)=O)CC3)cc21 | 1.56 µg/mL (≈ 4.32 µM) | 100 µg/mL (≈ 277 µM) | 1.56 µg/mL (≈ 4.32 µM)
43 | CCn1cc(C(=O)O)c(=O)c2cc(F)c(N3CCN(C=O)CC3)cc21 [4-N-FORMYL-1-PIPERAZINYL-NORFLOXACIN] | 0.39 µg/mL (≈ 1.12 µM) | 6.25 µg/mL (≈ 18 µM) | 1.56 µg/mL (≈ 4.49 µM)
44 | CCn1cc(C(=O)O)c(=O)c2cc(F)c(N3CCNC(=O)C3)cc21 [3-OXO-1-PIPERAZINYL-NORFLOXACIN] | 0.39 µg/mL (≈ 1.17 µM) | 12.5 µg/mL (≈ 37.5 µM) | 3.13 µg/mL (≈ 9.39 µM)
45 | CCOC(=O)c1cn(CC)c2cc(N3CCNCC3)c(F)cc2c1=O | 12.5 µg/mL (≈ 36 µM) | 50 µg/mL (≈ 144 µM) | 50 µg/mL (≈ 144 µM)
46 | CCn1cc(C(=O)O)c(=O)c2cc(SC)c(N3CCNCC3)cc21 | 0.78 µg/mL (≈ 2.24 µM) | 12.5 µg/mL (≈ 36 µM) | 25 µg/mL (≈ 72 µM)
47 | CCn1cc(C(=O)O)c(=O)c2cc(F)c(N)cc21 [7-AMINO-FLUOROQUINONE] | 3.13 µg/mL (≈ 12.5 µM) | > 100 µg/mL | > 100 µg/mL
48 | CCn1cc(C(=O)O)c(=O)c2cc(F)c(Cl)cc21 | 1.56 µg/mL (≈ 5.79 µM) | 100 µg/mL (≈ 371 µM) | 12.5 µg/mL (≈ 46.4 µM)
49 | CCn1cc(C(=O)O)c(=O)c2cc(Br)c(N3CCN(C)CC3)cc21 | 0.39 µg/mL (≈ 0.989 µM) | 100 µg/mL (≈ 254 µM) | 1.56 µg/mL (≈ 3.96 µM)
50 | Cl.O=C(O)c1cn(CCO)c2cc(N3CCNCC3)c(F)cc2c1=O | 0.39 µg/mL | 3.13 µg/mL | 1.56 µg/mL
51 | O=C(O)c1cn(Cc2ccccc2)c2cc(N3CCNCC3)c(F)cc2c1=O | 0.78 µg/mL (≈ 2.05 µM) | 1.56 µg/mL (≈ 4.09 µM) | 1.56 µg/mL (≈ 4.09 µM)
